# Results taken from ChEMBL document CHEMBL1129062, “6- and 7-substituted 2-[2'-(dimethylamino)ethyl]-1,2-dihydro-3H-dibenz[de,h] isoquinoline-1,3-diones: synthesis, nucleophilic displacements, antitumor activity, and quantitative structure-activity relationships” (J Med Chem, 1996).
# Active and inactive are the calls of the source. No cut-off for these calls is given here.
# How the values were obtained:
# A549 [1] = assay: Tested against A549 lung carcinoma in the sulforhodamine B assay.; assay type: functional, cell-based; details: Homo sapiens
# Method in brief: (§1)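 Sulforhodamine B assay. Cells plated at 50 000/well; drug added on day 2 at 10^1–10^-5 μg/mL in half-log steps from DMSO stock diluted in PBS, final DMSO ≤0.1%. After 8-day exposure at 37 °C, cells fixed with TCA at 4 °C for 1 h and stained 30 min with 0.4% SRB. Dye solubilized in 10 mM Tris and OD read at 564 nm. Six wells per concentration; IC50 averaged.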
# UACC-375 = assay: Inhibitory activity against […] cell line; assay type: functional, cell-based; details: Homo sapiens
# B16 [2] = assay: Compound were tested against sc B16 melanoma at % tumor growth inhibition(TGI) in mice at 3 mg/kg dosage.; assay type: functional; details: Mus musculus, route subcutaneous, read-out: TGI
# L1210 [3] = assay: Inhibitory activity against sensitive L1210 cell lines; assay type: functional, cell-based; details: Mus musculus
# L1210 [4] = assay: Inhibitory activity against resistant murine leukemia L1210 cell lines.; assay type: functional, cell-based; details: Mus musculus
# MCF7 [5] = assay: Tested against […] breast carcinoma (doxorubicin resistant) cell line in the sulforhodamine B assay.; assay type: functional, cell-based; details: Homo sapiens; method in brief: as §1
# MCF7 [6] = assay: Tested against […] breast carcinoma (mitoxantrone resistant)cell line in the sulforhodamine B assay.; assay type: functional, cell-based; details: Homo sapiens; method in brief: as §1
# OVCAR-3 = assay: Inhibitory activity against OVCAR-3 cell line; assay type: functional, cell-based; details: Homo sapiens
# P388 [7] = assay: Compound was tested against P388 leukemia at % increase in life span (ILS) in mice at 3 mg/kg dosage.; assay type: functional; details: Mus musculus
# Method in brief: (§2)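 Male DBA/2J mice, 10 per group, inoculated ip on day 0 with 10^6 freshly harvested leukemia cells. Compound given ip in equal doses on days 1, 5 and 9; controls received saline ip on the same days. Highest dose set 10% below the acute LD10. %ILS = 100 × (treated − control)/control, using median life span per group; value reported at highest nontoxic dose.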
# Rattus norvegicus [8] = organism: Rattus norvegicus; assay: Cardiotoxicity by a neonatal rat heart myocyte assay; assay type: toxicity
# Method in brief: (§3)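 Neonatal rat heart myocytes exposed to drug for 1 h. Read-out is the ATP/protein ratio relative to untreated control myocytes. IC50 is the 1-h concentration that reduces this ratio to 50% of control.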
# Tumor cell line = assay: An average for IC50 values in the two solid tumor cell lines.; assay type: functional, cell-based
# WiDr [9] = assay: Tested against WiDr colon carcinoma (resistant) in the sulforhodamine B assay.; assay type: functional, cell-based; details: Homo sapiens; method in brief: as §1
# WiDr [10] = assay: Tested against WiDr colon (sensitive) in the sulforhodamine B assay.; assay type: functional, cell-based; details: Homo sapiens; method in brief: as §1
# [11] = Toxicity ratio determined by the quotient of IC50 values in the myocytes divided by the average value in the three tumor lines.; assay type: functional
# Method in brief: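 Ratio is the myocyte cardiotoxicity IC50 (1-h exposure, ATP/protein ratio versus untreated myocytes) divided by the mean IC50 in sensitive L1210 and the two human tumor lines, measured with continuous exposure.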
# [12] = An average for IC50 values in the two solid tumor cell lines and sensitive L1210 leukemia cell line.; assay type: functional, cell-based
# MCF7 [13] = assay: Tested against […] breast carcinoma (sensitive) cell line in the sulforhodamine B assay.; assay type: functional, cell-based; details: Homo sapiens; method in brief: as §1
# A549 [14] = assay: Compound was tested against A549 lung cancer cell line in the sulforhodamine B assay.; assay type: functional, cell-based; details: Homo sapiens; method in brief: as §1
# B16 [15] = assay: Compound was tested against sc B16 melanoma cell line in mice at 15 mg/kg dosage.; assay type: functional; details: Mus musculus, route subcutaneous, read-out: TGI
# L1210 [16] = assay: Compound was tested against L1210 leukemia cell line in mice at 15 mg/kg dosage.; assay type: functional; details: Mus musculus; method in brief: as §2
# P388 [17] = assay: Compound was tested against P388 leukemia cell line in mice at 15 mg/kg dosage.; assay type: functional; details: Mus musculus; method in brief: as §2
# WiDr [18] = assay: Compound was tested against WiDr colon carcinoma (resistant)cell line in the sulforhodamine B assay.; assay type: functional, cell-based; details: Homo sapiens; method in brief: as §1
# WiDr [19] = assay: Compound was tested against WiDr colon (sensitive) cell line in the sulforhodamine B assay.; assay type: functional, cell-based; details: Homo sapiens; method in brief: as §1
# B16 [20] = assay: Compound was tested against sc B16 melanoma at % tumor growth inhibition(TGI) in mice at 6 mg/kg dosage; no palpable tumor; assay type: functional; details: Mus musculus, route subcutaneous, read-out: TGI
# L1210 [21] = assay: Compound was tested against L1210 leukemia at % increase in life span (ILS) in mice at 8 mg/kg dosage.; assay type: functional; details: Mus musculus; method in brief: as §2
# P388 [22] = assay: Compound was tested against P388 leukemia at % increase in life span (ILS) in mice at 5 mg/kg dosage.; assay type: functional; details: Mus musculus; method in brief: as §2
# B16 [23] = assay: Compound was tested against sc B16 melanoma at % tumor growth inhibition(TGI) in mice at 4 mg/kg dosage.; assay type: functional; details: Mus musculus, route subcutaneous, read-out: TGI
# L1210 [24] = assay: Compound was tested against L1210 leukemia at % increase in life span (ILS) in mice at 5 mg/kg dosage.; assay type: functional; details: Mus musculus; method in brief: as §2
# P388 [25] = assay: Compounds was tested against P388 leukemia at % increase in life span (ILS) in mice at 4.5 mg/kg dosage.; assay type: functional; details: Mus musculus; method in brief: as §2
# WiDr [26] = assay: Compound was tested against WiDr colon carcinoma (resistant) in the sulforhodamine B assay.; assay type: functional, cell-based; details: Homo sapiens; method in brief: as §1
# P388 [27] = assay: Compound was tested against P388 leukemia at % increase in life span (ILS) in mice at 15 mg/kg dosage; Not active at highest dose tested (% ILS<25); assay type: functional, organism-based; design: dose 15 mg/kg; details: Mus musculus
# Rattus norvegicus [28] = organism: Rattus norvegicus; assay: Compound was tested for Cardiotoxicity by a neonatal rat heart myocyte assay.; assay type: functional; method in brief: as §3
# [29] = test system: neonatal heart myocytes (Rattus norvegicus); assay: Cardio toxicity was measured.
# A549 [30] = assay: Compound tested against A549 lung carcinoma in the sulforhodamine B assay.; assay type: functional, cell-based; details: Homo sapiens; method in brief: as §1
# L1210 [31] = assay: Compound was tested against L1210 leukemia at % increase in life span (ILS) in mice at 8 mg/kg dosage; Not active; assay type: functional, organism-based; design: dose 8 mg/kg; details: Mus musculus
# WiDr [32] = assay: Compound tested against WiDr colon carcinoma (resistant) in the sulforhodamine B assay.; assay type: functional, cell-based; details: Homo sapiens; method in brief: as §1
# WiDr [33] = assay: Compound tested against WiDr colon (sensitive) in the sulforhodamine B assay.; assay type: functional, cell-based; details: Homo sapiens; method in brief: as §1
# P388 [34] = assay: Compound was tested against P388 leukemia at % increase in life span (ILS) in mice at 15 mg/kg dosage.; assay type: functional; details: Mus musculus; method in brief: as §2
# B16 [35] = assay: Compound was tested against sc B16 melanoma at % tumor growth inhibition(TGI) in mice at 3.2 mg/kg dosage.; assay type: functional; details: Mus musculus, route subcutaneous, read-out: TGI
# L1210 [36] = assay: Compound was tested against L1210 leukemia at % increase in life span (ILS) in mice at 1.6 mg/kg dosage.; assay type: functional; details: Mus musculus; method in brief: as §2
# P388 [37] = assay: Compound was tested against P388 leukemia at % increase in life span (ILS) in mice at 1.6 mg/kg dosage.; assay type: functional; details: Mus musculus; method in brief: as §2
# A549 [38] = assay: Compound was tested against A549 lung carcinoma cell line in the sulforhodamine B assay.; assay type: functional, cell-based; details: Homo sapiens; method in brief: as §1
# WiDr [39] = assay: Compound tested against WiDr colon carcinoma (resistant)cell line in the sulforhodamine B assay.; assay type: functional, cell-based; details: Homo sapiens; method in brief: as §1
IC50 (UACC-375),IC50 (L1210 [4]),IC50 (OVCAR-3),SMILES,IC50 (A549 [1]),IC50 (L1210 [3]),IC50 (MCF7 [5]),IC50 (MCF7 [6]),IC50 (Rattus norvegicus [8]),IC50 (Tumor cell line),IC50 (WiDr [9]),IC50 (WiDr [10]),Toxicity ratio [11],IC50 [12],IC50 (MCF7 [13]),other results
–,–,–,CN(C)CCN1C(=O)c2cccc3cc4ccccc4c(c23)C1=O [AZONAFIDE],–,7 nM,70 nM,20 nM,1980 nM,64 nM,–,–,44,45 nM,18 nM,IC50 (A549 [14]): 10 nM; inhibition in vivo at 15 mg/kg (B16 [15]): 74%; ILS at 15 mg/kg (L1210 [16]): 72%; ILS at 15 mg/kg (P388 [17]): 79%; IC50 (WiDr [18]): 94 nM; IC50 (WiDr [19]): 13 nM
–,–,–,COc1cccc2c1C(=O)c1c(O)c3c(c(O)c1C2=O)C[C@@](O)(C(=O)CO)C[C@@H]3O[C@H]1C[C@H](N)[C@H](O)[C@H](C)O1 [DOXORUBICIN],–,–,–,–,10200 nM,74 nM,–,53 nM,–,61 nM,–,inhibition in vivo at 4 mg/kg (B16 [23]): 120%; ILS at 5 mg/kg (L1210 [24]): 210%; ILS at 4.5 mg/kg (P388 [25]): 113%; IC50 (WiDr [26]): 130 nM
141 nM,27 nM,217 nM,Cc1ccc2c3c(c4ccccc4cc13)C(=O)N(CCN(C)C)C2=O,–,6.8 nM,–,–,–,179 nM,–,–,8.1,–,–,ILS (P388 [27]): inactive; IC50 (Rattus norvegicus [28]): 989 nM; IC50 [29]: 989 nM
31 nM,1.3 nM,31 nM,CN(C)CCOc1ccc2c3c(c4ccccc4cc13)C(=O)N(CCN(C)C)C2=O,–,0.2 nM,8.9 nM,3.9 nM,5440 nM,31 nM,–,–,262,21 nM,3.9 nM,IC50 (A549 [30]): 0.58 nM; ILS (L1210 [31]): inactive; IC50 (WiDr [32]): 10 nM; IC50 (WiDr [33]): 2.4 nM
–,–,–,CN(C)CCN1C(=O)c2cccc3cc(N)cc(c23)C1=O [AMONAFIDE],–,–,–,–,48400 nM,2110 nM,–,–,30,1610 nM,–,ILS at 15 mg/kg (P388 [34]): 88%
–,–,–,O=C1c2c(O)ccc(O)c2C(=O)c2c(NCCNCCO)ccc(NCCNCCO)c21 [MITOXANTRONE],3.1 nM,9.7 nM,72 nM,41 nM,7740 nM,27 nM,488 nM,8.1 nM,368,21 nM,8.7 nM,inhibition in vivo at 3.2 mg/kg (B16 [35]): 130%; ILS at 1.6 mg/kg (L1210 [36]): 150%; ILS at 1.6 mg/kg (P388 [37]): 200%
416 nM,416 nM,416 nM,CN(C)CCN1C(=O)c2ccc(I)c3cc4ccccc4c(c23)C1=O,–,416 nM,30 nM,10 nM,43700 nM,416 nM,–,–,105,416 nM,11 nM,IC50 (A549 [38]): 10 nM; IC50 (WiDr [19]): 65 nM; IC50 (WiDr [39]): 620 nM

SMILES,IC50 (UACC-375),IC50 (L1210 [4]),IC50 (OVCAR-3),IC50 (A549 [1]),IC50 (L1210 [3]),IC50 (MCF7 [5]),IC50 (MCF7 [6]),IC50 (Rattus norvegicus [8]),IC50 (Tumor cell line),IC50 (WiDr [9]),IC50 (WiDr [10]),Toxicity ratio [11],IC50 [12],IC50 (MCF7 [13]),other results
CN(C)CCNc1ccc2c3c(c4ccccc4cc13)C(=O)N(CCN(C)C)C2=O,11 nM,0.04 nM,63 nM,0.43 nM,0.04 nM,14 nM,1.9 nM,4190 nM,37 nM,14 nM,1.7 nM,171,25 nM,1 nM,inhibition in vivo at 3 mg/kg (B16 [2]): 66%; ILS at 3 mg/kg (P388 [7]): 44%
CCOc1ccc2c3c(c4ccccc4cc13)C(=O)N(CCN(C)C)C2=O,19 nM,6.7 nM,0.8 nM,2.9 nM,8 nM,18 nM,14 nM,1780 nM,10 nM,63 nM,17 nM,192,9.3 nM,11 nM,inhibition in vivo at 6 mg/kg (B16 [20]): > 100%; ILS at 8 mg/kg (L1210 [21]): 100%; ILS at 5 mg/kg (P388 [22]): 55%
